Reference: ChEMBL document CHEMBL1649117, “GRL-02031, a novel nonpeptidic protease inhibitor (PI) containing a stereochemically defined fused cyclopentanyltetrahydrofuran potent against multi-PI-resistant human immunodeficiency virus type 1 in vitro” (Antimicrob Agents Chemother, 2009)

Legend:
[1] = system: Human immunodeficiency virus 1; experiment: Antiviral activity against HIV1 C harboring L10I/I15V/K20R/L24I/M36I/M46L/I54V/I62V/L63P/K70Q/V82A/L89M in protease encoding region infected in human PHA-PBC assessed as inhibition of p24 Gag protein production by ELISA; type: functional, organism-based; conditions: Human immunodeficiency virus 1, C
Outline: (§1)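 Phytohemagglutinin-stimulated PBMs (10^6/ml) infected with 50 TCID50s of each primary isolate, cultured with or without drug in 10-fold serial dilutions. On day 7, supernatant p24 Gag was measured by automated chemiluminescent enzyme immunoassay. […] Triplicate.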

[2] = system: Human immunodeficiency virus 1; experiment: Antiviral activity against HIV1 B harboring L10I/I15V/E35D/N37E/K45R/I54V/L63P/A71V/V82T/L90M/I93L/C95F in protease encoding region infected in human PHA-PBC assessed as inhibition of p24 Gag protein production by ELISA; type: functional, organism-based; conditions: Human immunodeficiency virus 1, B; outline: as §1
[3] = system: Human immunodeficiency virus 1; experiment: Ratio of EC50 for HIV1 G harboring L10I/V11I/T12E/I15V/L19I/R41K/M46L/L63P/A71T/V82A/L90M in protease encoding region to EC50 for HIV1 ERS104pre; type: functional
[4] = system: Human immunodeficiency virus 1; experiment: Ratio of EC50 for HIV1 B harboring L10I/I15V/E35D/N37E/K45R/I54V/L63P/A71V/V82T/L90M/I93L/C95F in protease encoding region to EC50 for HIV1 ERS104pre; type: functional
[5] = system: Human immunodeficiency virus 1; experiment: Antiviral activity against HIV1 A harboring L10I/I15V/E35D/N37E/K45R/I54V/L63P/A71V/V82T/L90M/I93L/C95F in protease encoding region infected in human PHA-PBC assessed as inhibition of p24 Gag protein production by ELISA; type: functional, organism-based; conditions: Human immunodeficiency virus 1, A
Outline: (§2)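 Phytohemagglutinin-stimulated PBMs (10^6/ml) infected with 50 TCID50s of each primary isolate, cultured with or without drug in 10-fold serial dilutions. On day 7, supernatant p24 Gag was measured by automated chemiluminescent enzyme immunoassay. Triplicate.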

[6] = system: Human immunodeficiency virus 1; experiment: Antiviral activity against HIV1 JSL harboring L10I/L24I/L33F/E35D/M36I/N37S/M46L/I54V/R57K/I62V/L63P/A71V/G73S/82A in protease encoding region infected in human PHA-PBC assessed as inhibition of p24 Gag protein production by ELISA; type: functional, organism-based; conditions: Human immunodeficiency virus 1, JSL; outline: as §1
[7] = system: Human immunodeficiency virus 1; experiment: Ratio of EC50 for HIV1 A harboring L10I/I15V/E35D/N37E/K45R/I54V/L63P/A71V/V82T/L90M/I93L/C95F in protease encoding region to EC50 for HIV1 ERS104pre; type: functional
[8] = system: Human immunodeficiency virus 1; experiment: Ratio of EC50 for HIV1 JSL harboring L10I/L24I/L33F/E35D/M36I/N37S/M46L/I54V/R57K/I62V/L63P/A71V/G73S/82A in protease encoding region to EC50 for HIV1 ERS104pre; type: functional
[9] = system: Human immunodeficiency virus 1; experiment: Antiviral activity against HIV1 ERS104pre infected in human PHA-PBC assessed as inhibition of p24 Gag protein production by ELISA; type: functional, organism-based; conditions: Human immunodeficiency virus 1, ERS104pre; outline: as §2
[10] = system: Human immunodeficiency virus 1; experiment: Antiviral activity against HIV1 MOKW infected in human PHA-PBC assessed as inhibition of p24 Gag protein production by ELISA; type: functional, organism-based; conditions: Human immunodeficiency virus 1, MOKW; outline: as §1
[11] = system: Human immunodeficiency virus 1; experiment: Ratio of EC50 for HIV1 TM harboring L10I/K14R/R41K/M46L/I54V/L63P/A71V/V82A/L90M/I93L in protease encoding region to EC50 for HIV1 ERS104pre; type: functional
Outline: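 PHA-stimulated PBMs (10^6/ml) infected with 50 TCID50s of primary HIV-1 isolate and cultured with 10-fold serial drug dilutions. Day 7 supernatant p24 Gag measured by chemiluminescent enzyme immunoassay. […] Triplicate. Ratio is resistant isolate EC50 over reference isolate EC50.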

[12] = system: Human immunodeficiency virus 1; experiment: Ratio of EC50 for HIV1 MM harboring L10I/K43T/M46L/I54V/L63P/A71V/V82A/L90M/Q92K in protease encoding region infected to EC50 for HIV1 ERS104pre; type: functional
[13] = system: Human immunodeficiency virus 1; experiment: Antiviral activity against HIV1 G harboring L10I/V11I/T12E/I15V/L19I/R41K/M46L/L63P/A71T/V82A/L90M in protease encoding region infected in human PHA-PBC assessed as inhibition of p24 Gag protein production by ELISA; type: functional, organism-based; conditions: Human immunodeficiency virus 1, G; outline: as §1
[14] = system: Human immunodeficiency virus 1; experiment: Antiviral activity against HIV1 MM harboring L10I/K43T/M46L/I54V/L63P/A71V/V82A/L90M/Q92K in protease encoding region infected in human PHA-PBC assessed as inhibition of p24 Gag protein production by ELISA; type: functional, organism-based; conditions: Human immunodeficiency virus 1, MM; outline: as §1
[15] = system: Human immunodeficiency virus 1; experiment: Ratio of EC50 for HIV1 C harboring L10I/I15V/K20R/L24I/M36I/M46L/I54V/I62V/L63P/K70Q/V82A/L89M in protease encoding region to EC50 for HIV1 ERS104pre; type: functional
[16] = system: Human immunodeficiency virus 1; experiment: Antiviral activity against HIV1 TM harboring L10I/K14R/R41K/M46L/I54V/L63P/A71V/V82A/L90M/I93L in protease encoding region infected in human PHA-PBC assessed as inhibition of p24 Gag protein production by ELISA; type: functional, organism-based; conditions: Human immunodeficiency virus 1, TM; outline: as §1
[17] = system: Human immunodeficiency virus 1; experiment: Antiviral activity against HIV1 NL4-3 harboring L10F/V32I/M46I/I54M//A71V/I84V amino acid substitution in protease encoding region infected in human MT4 cells assessed as inhibition of p24 Gag protein production selected at 5 uM of amprenavir by ELISA; type: functional, organism-based; conditions: Human immunodeficiency virus 1, NL4-3, MT4
Outline: (§3)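 Cell-free passage used day-7 supernatants. Variants were then tested in MT-4 cells (10^5/ml) with 100 TCID50s, with or without drug, at 37°C. Day-7 p24 Gag was read by chemiluminescent immunoassay; EC50 vs drug-free control; triplicate.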

[18] = system: Human immunodeficiency virus 1; experiment: Antiviral activity against HIV1 NL4-3 harboring L10F/L33F/M46I/I47V/Q58E/V82I/I84V/I85V amino acid substitution in protease encoding region infected in human MT4 cells assessed as inhibition of p24 Gag protein production selected at 5 uM of GRL-02031 by ELISA; type: functional, organism-based; conditions: Human immunodeficiency virus 1, NL4-3, MT4; outline: as §3
[19] = system: Human immunodeficiency virus; experiment: Antiviral activity against HIV1 LAI infected in human MT2 cells after 7 days by MTT assay; type: functional, organism-based; conditions: Human immunodeficiency virus 1, LAI, MT2, 168 h
[20] = system: Human immunodeficiency virus 1; experiment: Antiviral activity against HIV1 NL4-3 harboring L10F/D30N/K45I/A71V/T74S amino acid substitution in protease encoding region infected in human MT4 cells assessed as inhibition of p24 Gag protein production selected at 5 uM of nelfinavir by ELISA; type: functional, organism-based; conditions: Human immunodeficiency virus 1, NL4-3, MT4
Outline: (§4)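 HIV-1NL4-3 (500 TCID50s) was passaged in MT-4 cells, starting at 0.01–0.03 µM PI and raising the drug generally two- to threefold as virus propagated. Cell-free passage used day-7 supernatants. Variants were then tested in MT-4 cells (10^5/ml) with 100 TCID50s, with or without drug, at 37°C. Day-7 p24 Gag was read by chemiluminescent immunoassay; EC50 vs drug-free control; triplicate.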

[21] = system: Human immunodeficiency virus 1; experiment: Antiviral activity against HIV1 NL4-3 harboring L10F/L24I/M46I/L63P/A71V/G73S/V82T amino acid substitution in protease encoding region infected in human MT4 cells assessed as inhibition of p24 Gag protein production selected at 5 uM of indinavir by ELISA; type: functional, organism-based; conditions: Human immunodeficiency virus 1, NL4-3, MT4; outline: as §4
[22] = system: Human immunodeficiency virus 1; experiment: Antiviral activity against HIV1 NL4-3 harboring M46I/V82F/I84V amino acid substitution in protease encoding region infected in human MT4 cells assessed as inhibition of p24 Gag protein production selected at 5 uM of ritonavir by ELISA; type: functional, organism-based; conditions: Human immunodeficiency virus 1, NL4-3, MT4; outline: as §4
[23] = system: Human immunodeficiency virus 1; experiment: Antiviral activity against HIV1 NL4-3 harboring L10I/G48V/I54V/L90M amino acid substitution in protease encoding region infected in human MT4 cells assessed as inhibition of p24 Gag protein production selected at 5 uM of saquinavir by ELISA; type: functional, organism-based; conditions: Human immunodeficiency virus 1, NL4-3, MT4; outline: as §4
[24] = system: Human immunodeficiency virus 1; experiment: Antiviral activity against HIV1 NL4-3 infected in human MT4 cells assessed as inhibition of p24 gag protein production by ELISA; type: functional, organism-based; conditions: Human immunodeficiency virus 1, NL4-3, MT4
Outline: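 MT-4 cells (10^5/ml) were infected with 100 TCID50s of HIV-1 and cultured at 37°C with or without various drug concentrations. On day 7, supernatant p24 Gag was measured by automated chemiluminescent enzyme immunoassay. […] Assays were run in triplicate.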

[25] = system: Human immunodeficiency virus 1; experiment: Antiviral activity against HIV1 NL4-3 harboring L23I/K43I/M46I/I50L/G51A/A71V amino acid substitution in protease encoding region infected in human MT4 cells assessed as inhibition of p24 Gag protein production selected at 1 uM of atazanavir by ELISA; type: functional, organism-based; conditions: Human immunodeficiency virus 1, NL4-3, MT4; outline: as §4
[26] = system: Human immunodeficiency virus 1; experiment: Antiviral activity against HIV1 NL4-3 harboring L10F/M46I/I54V/V82A amino acid substitution in protease encoding region infected in human MT4 cells assessed as inhibition of p24 Gag protein production selected at 1 uM of Lopinavir by ELISA; type: functional, organism-based; conditions: Human immunodeficiency virus 1, NL4-3, MT4; outline: as §3

Structure (SMILES): Cc1cn([C@H]2C[C@H](N=[N+]=[N-])[C@@H](CO)O2)c(=O)[nH]c1=O [ZIDOVUDINE]
- EC50 [1]: 280 nM
- EC50 [2]: > 1000 nM
- Ratio EC50 [3]: >120
- Ratio EC50 [4]: 200
- EC50 [5]: 120 nM
- EC50 [6]: 180 nM
- Ratio EC50 [7]: 24
- Ratio EC50 [8]: 36
- EC50 [9]: 5 nM
- EC50 [10]: 16 nM
- Ratio EC50 [11]: 178
- Ratio EC50 [12]: 90
- EC50 [13]: 600 nM
- EC50 [14]: 450 nM
- Ratio EC50 [15]: 56
- EC50 [16]: 890 nM

Structure (SMILES): CC(C)CN(C[C@@H](O)[C@H](Cc1ccccc1)NC(=O)O[C@H]1CO[C@H]2OCC[C@H]21)S(=O)(=O)c1ccc(N)cc1
- EC50 [2]: 26 nM
- Ratio EC50 [3]: 2
- Ratio EC50 [4]: 7
- EC50 [5]: 3 nM
- EC50 [6]: 26 nM
- Ratio EC50 [7]: 1
- Ratio EC50 [8]: 7
- EC50 [9]: 3.5 nM
- EC50 [10]: 3 nM
- Ratio EC50 [11]: 1
- Ratio EC50 [12]: 5
- EC50 [14]: 17 nM
- Ratio EC50 [15]: 2
- EC50 [16]: 4 nM

Structure (SMILES): CC(C)c1nc(CN(C)C(=O)N[C@H](C(=O)N[C@@H](Cc2ccccc2)C[C@H](O)[C@H](Cc2ccccc2)NC(=O)OCc2cncs2)C(C)C)cs1 [RITONAVIR]
- EC50 [17]: > 1000 nM
- EC50 [18]: 260 nM
- EC50 [19]: 38 nM
- EC50 [20]: 80 nM
- EC50 [1]: > 1000 nM
- EC50 [2]: > 1000 nM
- EC50 [21]: > 1000 nM
- EC50 [22]: > 1000 nM
- EC50 [5]: > 1000 nM
- EC50 [6]: > 1000 nM
- EC50 [23]: > 1000 nM
- EC50 [9]: 36 nM
- EC50 [24]: 21 nM
- EC50 [25]: 140 nM
- EC50 [10]: 36 nM
- EC50 [26]: > 1000 nM
- EC50 [13]: > 1000 nM
- EC50 [14]: > 1000 nM
- EC50 [16]: > 1000 nM

Structure (SMILES): Cc1cccc(C)c1OCC(=O)N[C@@H](Cc1ccccc1)[C@@H](O)C[C@H](Cc1ccccc1)NC(=O)[C@H](C(C)C)N1CCCNC1=O [LOPINAVIR]
- EC50 [20]: 290 nM
- EC50 [1]: 460 nM
- EC50 [2]: 250 nM
- EC50 [21]: > 1000 nM
- EC50 [22]: 110 nM
- EC50 [6]: 740 nM
- EC50 [23]: 700 nM
- EC50 [25]: 25 nM
- EC50 [10]: 29 nM
- EC50 [13]: 130 nM
- EC50 [14]: 620 nM
- EC50 [16]: 230 nM
